Experiments:
[1] = Stability of stock and working standard solutions at refrigerated conditions; assay type: physicochemical; conditions: for stability of stock solutions (1 mg mL^−1): refrigerator (8 °C), at least one month, DMSO/acetonitrile; for Recovery (%): 30 days at 8 °C
How it was run: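 Stocks were made at 1 mg mL−1: analyte dissolved in 1 mL DMSO, made up with acetonitrile. They were held refrigerated at 8 °C. Working solutions were diluted in acetonitrile to 5–500 ng mL−1, with internal standard at 200 ng mL−1.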

[2] = Stability studies of DUV in human plasma samples; assay type: in vitro ADME
How it was run: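 Blank human plasma was spiked at 15, 150 and 400 ng mL−1 with internal standard at 200 ng mL−1. Exposures: ~48 h in the autosampler, ~6 h at room temperature, three −80 °C/room-temperature freeze–thaw cycles, or 60 days at −80 °C. Samples were precipitated with an equal volume of mobile phase, vortexed, spun, filtered and run by C18 UPLC-ESI-MRM. Mean of 3.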

[3] = Pharmacokinetic study in rats after single oral dose of DUV; assay type: in vivo, Wistar rat
How it was run: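 Male Wistar rats (250 ± 30 g), acclimatised 7 days and fasted 12 h with free water, got one oral gavage dose of 25 mg kg−1 in 1% DMSO/saline. About 300 µL heparinised blood was drawn predose and at 0.25–12 h. Plasma was spun at 4500 rpm, 4 °C, 30 min, stored at −20 °C, then quantified by UPLC-ESI-MS/MS. Non-compartmental analysis, 5 rats.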

[4] = male, Wistar, rat, plasma, po, 25 mg/kg
[5] = rat plasma, single oral 25 mg kg^−1, mean of 5

Cc1cc(Nc2ncc(Cl)c(Nc3ccccc3S(=O)(=O)C(C)C)n2)c(OC(C)C)cc1C1CCNCC1 [CRB, Ceritinib]
stability of stock solutions (1 mg mL^−1) [1]: stable

C[C@H](Nc1ncnc2nc[nH]c12)c1cc2cccc(Cl)c2c(=O)n1-c1ccccc1 [DUV, 8-chloro-2-phenyl-3-[(1S)-1-(7H-purin-6-ylamino)ethyl]isoquinolin-1-one]
Recovery (%) ([2]; 60 days at −80 °C, spiked conc. 5 ng mL^−1, mean of 3): 101.51% | Recovery (%) ([2]; 60 days at −80 °C, spiked conc. 15 ng mL^−1, mean of 3): 99.84% | Recovery (%) ([2]; 60 days at −80 °C, spiked conc. 150 ng mL^−1, mean of 3): 101.19% | Recovery (%) ([2]; 60 days at −80 °C, spiked conc. 400 ng mL^−1, mean of 3): 99.87% | Recovery (%) ([2]; Autosampler (48 h), spiked conc. 5 ng mL^−1, mean of 3): 100.12% | Recovery (%) ([2]; Autosampler (48 h), spiked conc. 15 ng mL^−1, mean of 3): 95.89% | Recovery (%) ([2]; Autosampler (48 h), spiked conc. 150 ng mL^−1, mean of 3): 98.42% | Recovery (%) ([2]; Autosampler (48 h), spiked conc. 400 ng mL^−1, mean of 3): 103.28% | Recovery (%) ([2]; Bench top (6 h), room temperature, spiked conc. 5 ng mL^−1, mean of 3): 99.52% | Recovery (%) ([2]; Bench top (6 h), room temperature, spiked conc. 15 ng mL^−1, mean of 3): 100.21% | Recovery (%) ([2]; Bench top (6 h), room temperature, spiked conc. 150 ng mL^−1, mean of 3): 101.43% | Recovery (%) ([2]; Bench top (6 h), room temperature, spiked conc. 400 ng mL^−1, mean of 3): 99.26% | time stable under autosampler storage settings ([2]; autosampler storage settings): ≥ 48 h | recovery ([2]; human, human plasma (spiked QC samples)): 95.9 to 103% | time stable in plasma samples on the bench ([2]; room temperature, bench): at least 6 hours | stability during freeze–thaw cycles ([2]; three freeze–thaw cycles): stable | stability at long-term storage ([2]; −80 °C for 60 days): stable | Cmax [3, 4]: 3.8 µg/mL | MRT [3, 4]: 1.04 h | Tmax [3, 4]: 1.83 h | half-life [3, 4]: 0.72 h | k el [3, 4]: 0.000269 s⁻¹ | Area under curve ration (AUC0–t/AUC0–∞) [3, 5]: 95.69% | Clearance (CL) [3, 5]: 0.85 L/h/kg | Elimination half-life time (t1/2) [3, 5]: 0.72 h⁻¹ | Volume of distribution (Vd) [3, 5]: 0.88 L/kg | Recovery (%) ([1]; spiked conc. 5 ng mL^−1, mean of 3): 96.94% | Recovery (%) ([1]; spiked conc. 15 ng mL^−1, mean of 3): 103.24% | Recovery (%) ([1]; spiked conc. 150 ng mL^−1, mean of 3): 101.02% | Recovery (%) ([1]; spiked conc. 400 ng mL^−1, mean of 3): 96.27% | stability of stock and working standard solutions ([1]; 30 days at refrigerated conditions (8 °C)): stable | stability of stock solutions (1 mg mL^−1) [1]: stable

Reference: PMC9999367 (RSC Advances, 2023)
